In the EternaBench riboswitch data:

Test system: MS2 coat protein
Assay: apparent Kd, MS2 coat protein; higher = weaker binding; RNA-MaP array
How it was run: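 Binding of fluorescently labeled MS2 coat protein, at 1.5 nM to 3 μM and room temperature, was measured with or without input ligand on designed RNAs transcribed on an Illumina sequencing chip from sequenced DNA templates. Apparent Kd was defined as the median of per-cluster binding-curve fits. No design measured on fewer than 10 clusters was kept.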

[1] = designed as: OFF switch for flavin mononucleotide, no ligand
[2] = ligand present: flavin mononucleotide, designed as: OFF switch for flavin mononucleotide
[3] = designed as: ON switch for flavin mononucleotide, no ligand
[4] = ligand present: flavin mononucleotide, designed as: ON switch for flavin mononucleotide
[5] = designed as: OFF switch for tryptophan, no ligand
[6] = ligand present: tryptophan, designed as: OFF switch for tryptophan
[7] = designed as: ON switch for theophylline, no ligand
[8] = ligand present: theophylline, designed as: ON switch for theophylline
[9] = designed as: ON switch for tryptophan, no ligand
[10] = ligand present: tryptophan, designed as: ON switch for tryptophan

With “ACCGUGUCAGGAUAUCGGGUAUUCUUCCGUAUAAUACCAGCCGAGAAGGGACAUGAGGAUCACCCAUGUGGACA” the “apparent Kd” value [1] was 33.2 nM and the “apparent Kd” value [2] was 57.8 nM.

In the case of “ACCUAUACUCCAGGAUAUCAAGACCGAUGACAUGAGGAUCACCCAUGUCAAUCAAAACCAUGACGUGAGAAGGGGAGGCUCGUC”, the “apparent Kd” value [3] is reported as 6.5 nM and the “apparent Kd” value [4] is reported as 6.05 nM.

In the case of “ACGAGAGCCCAGAAGGACACGGGAUACUCACAAGCAUUCUGGACAUGAGGAUCACCCAUGUGUAUGUAGGAUAUGGGAGUUGCG”, the “apparent Kd” value [3] is reported as 31 nM and the “apparent Kd” value [4] is reported as 15.2 nM.

With “ACGUUCGCGGUAUCCAACCGGUUGUACAAACGAGGACCGGUACGGCCGCCACUCGUGAUUGUACAUGAGGAUCACCCAUGUGGCA” the “apparent Kd” value [5] was 17.6 nM and the “apparent Kd” value [6] was 17.2 nM.

“ACUUACGGAAAGAAGGAGGGACAGUCACGGCGGGCGGACCACAUGAGGAUCACCCAUGUGCGAGCCUAGGAUAUUUAGGGUAGC” was tested, and the “apparent Kd” value [1] was 7.19 nM and the “apparent Kd” value [2] was 7.23 nM.

“ACUUCAGAUACAGGAUAUAGCGUAACAUGAGGAUCACCCAUGUCUUGAUGCCUCUGUCGCGACGACUAGAAGGGUAAGCUUUGA” was tested, and the “apparent Kd” value [1] was 91.6 nM and the “apparent Kd” value [2] was 86.7 nM.

In the case of “AGAUCCUAAGUAAGGAUAUACCUCGCACACAAGUCGUAGAAGGUACAUGAGGAUCACCCAUGUAGGAAAGUACU”, the “apparent Kd” value [1] is reported as 12.4 nM and the “apparent Kd” value [2] is reported as 15.3 nM.

For “AGAUUCUCUGAAGGAUAUCGCGUUUAUUUCGAGCGAGAAGGUCAAUUAUGGGAGAUGCACAUGAGGAUCACCCAUGUUCGAAAA”, the “apparent Kd” value [1] was 339 nM and the “apparent Kd” value [2] was 119 nM.

For “AGCUCGUAGACAUGAGGAUCACCCAUGUAGAUCAAGAAAUUCAAGGAUAUUGGGAGUAAGCCGUGCAAGAAGGUGAGACUAGAU”, the “apparent Kd” value [3] was 57 nM and the “apparent Kd” value [4] was 45.2 nM.

With “AGGAGGCAUAAGAAGGGUACAUGUAUUGGGUGUACAGGAUAUUACAGGUGCCGCACAUGAGGAUCACCCAUGUUAUCAUUGUGC” the “apparent Kd” value [1] was 39 nM and the “apparent Kd” value [2] was 34 nM.

For “AUAAAGGAAGGAUAUACAUGAGGAUCACCCAUGUUGAAAUACAGAAAAGGAGAAACAAGUAGAAGGACCGAUGU”, the “apparent Kd” value [1] was 14.2 nM and the “apparent Kd” value [2] was 11.6 nM.

“AUAGAACAUGAGGAUCACCCAUGUAGAAAAUCAGCAGGAUAUGUGAUCACUCCGUAAUUGACAGAAGGGCUAACAA” was tested, and the “apparent Kd” value [3] was 68.2 nM and the “apparent Kd” value [4] was 28.8 nM.

For “AUCACAACCAAGAAGGGUCAGAUAACUCGAGAGACAGGAUAUUGAACAACAUAGUCAACAUGAGGAUCACCCAUGUAAAAUAAA”, the “apparent Kd” value [3] was 54 nM and the “apparent Kd” value [4] was 24.2 nM.

“AUCGGCGCACAGAAGGGACGAUCAAACUGCUGAUCACAUGAGGAUCACCCAUGUUGUUUGGAUAGUCAGGAUAUGUUGACCAUG” was tested, and the “apparent Kd” value [1] was 17.6 nM and the “apparent Kd” value [2] was 16 nM.

In the case of “AUGAAAAGUACAGGAUAUAUAUAAACACAAAACGGACAUGAGGAUCACCCAUGUUGACGUUGUCAAUAGAAGGGUACCAACACA”, the “apparent Kd” value [3] is reported as 26.1 nM and the “apparent Kd” value [4] is reported as 10.7 nM.

With “AUGUCACAUGAGGAUCACCCAUGUAUGGAUACCAGUUUAGUGAAUAACCCUUGGCAGCCAAGGAUGCGACAGAAAUCCGGAAAAC” the “apparent Kd” value [7] was 21.3 nM and the “apparent Kd” value [8] was 21.1 nM.

With “AUUGUCAAGUCGGCCGCCACUUCUGCCAUGGCCACCAGUCGACAUGAGGAUCACCCAUGUCUCUUAAGGACCGGGACUUUCAAUU” the “apparent Kd” value [9] was 13.2 nM and the “apparent Kd” value [10] was 12.1 nM.

With “CAAAAUGCGGCGGCCGCCACUCAGCUCCGUGUGGUUGGUCAUCUUAACAUGAGGAUCACCCAUGUGAGGACCGGGCCAGCGAGUG” the “apparent Kd” value [5] was 13.5 nM and the “apparent Kd” value [6] was 13.9 nM.

With “CAAAUGUGCACUCGUGAUACAUGAGGAUCACCCAUGUCAACUAAGGAUAUCUGGAAGUCACAUCGAGAGAAGGUAGCGUACCCU” the “apparent Kd” value [1] was 10.5 nM and the “apparent Kd” value [2] was 9.44 nM.

For “CAAGGGAAUACAGGAUAUUGCUGGAGUUGGGCGAGACAUGAGGAUCACCCAUGUUAUGCUAUAGUCAAGAAGGGUAUCUCGAGG”, the “apparent Kd” value [1] was 18.5 nM and the “apparent Kd” value [2] was 13 nM.

“CAUACAUAACAUGAGGAUCACCCAUGUGACUCACUCUGAAAGCAGGAUAUAUUCGGUAAGCUACGAUAGAAGGGCUAUGCGUAA” was tested, and the “apparent Kd” value [1] was 42.2 nM and the “apparent Kd” value [2] was 31.3 nM.

For “CAUACGCCGCAGAAGGAGUCGAGUCCGUUUCAACUAGGAUAUGCCAGAACAUGAGGAUCACCCAUGUUGCGGGUGCAGCUCAAU”, the “apparent Kd” value [1] was 37.8 nM and the “apparent Kd” value [2] was 38.9 nM.

In the case of “CAUGUGUAAGGAUAUGCGUCGAUAUCAACUAACUAUAUGAUGCAGAAGGUACAUGAGGAUCACCCAUGUGAACU”, the “apparent Kd” value [1] is reported as 30.3 nM and the “apparent Kd” value [2] is reported as 118 nM.

For “CCAUGAAGCGAGGAUAUUCUCACUGCCAAGUUGGAAGAAGGCGCUACAUGAGGAUCACCCAUGUAGUCAGUCCG”, the “apparent Kd” value [1] was 5.07 nM and the “apparent Kd” value [2] was 5.32 nM.

In the case of “CCAUGGAGGACUGAGGAUAUUCGCAUAAGCACAUGAGGAUCACCCAUGUCAGAAAUAAAUCUCUAGAAGAAGGCAGCGCUAAGACA”, the “apparent Kd” value [3] is reported as 12.9 nM and the “apparent Kd” value [4] is reported as 13.2 nM.

For “CCAUGUAAUGUAAGGAUAUUCCAGGUAAUUACUUUGAAGAAGGUACAUGAGGAUCACCCAUGUGGAAACGAAUG”, the “apparent Kd” value [1] was 18.6 nM and the “apparent Kd” value [2] was 64.5 nM.

For “CCGCCUCGCGUCAGGAUAUGUAACAAUUGUCAAAUACAGAAGGGACAUGAGGAUCACCCAUGUUUACAUACCAA”, the “apparent Kd” value [1] was 18 nM and the “apparent Kd” value [2] was 42.2 nM.

In the case of “CCGCGACAUGAGGAUCACCCAUGUGAUUUGACCUCCGGCACGAGAAGGUUCCGACCAAACGGCCGAAAGGAUAUCGUCCCAGAG”, the “apparent Kd” value [3] is reported as 64.1 nM and the “apparent Kd” value [4] is reported as 38.6 nM.

With “CCUCAACAUGAGGAUCACCCAUGUCAGGAUAUCUAGGAGACAUCACAUGCGUCCGAUGAGAGAAGGGACACAGU” the “apparent Kd” value [1] was 25.1 nM and the “apparent Kd” value [2] was 27.5 nM.

In the case of “CCUCGGCCAUCAGGAUAUCAUUCUCCGAUGCGGAACAUGAGGAUCACCCAUGUUGGGUACCCGUGUGAGAAGGGAUGCGUACGG”, the “apparent Kd” value [1] is reported as 74.3 nM and the “apparent Kd” value [2] is reported as 62.2 nM.

With “CCUGGACAUGAGGAUCACCCAUGUGAGGAUACCAGAUAUCCUGAUAUCCCUUGGCAGCCUCAUUACUUCGCAUUACCGAAACUUC” the “apparent Kd” value [7] was 103 nM and the “apparent Kd” value [8] was 249 nM.

With “CGACAUAACCGAGGAUAUCGCUGACGUAAGCACAUGAGGAUCACCCAUGUGAGUGAGAGUGAGUACGAGAAGGCGGAAUUAAGG” the “apparent Kd” value [3] was 53.3 nM and the “apparent Kd” value [4] was 16.5 nM.

With “CGCCCGAAAGGAUAUACAUGAGGAUCACCCAUGUUUCUAGCAAAAUGACCCUCAAUUCGUAGAAGGUUCCGAGU” the “apparent Kd” value [1] was 32.6 nM and the “apparent Kd” value [2] was 36.1 nM.

In the case of “CGCGAGACGGCGGCCGCCACUUGUUGUUGGAAACUCGAGUUACAUGAGGAUCACCCAUGUCCUUAAAGGACCGGGCCGUAAGUAA”, the “apparent Kd” value [9] is reported as 226 nM and the “apparent Kd” value [10] is reported as 164 nM.

In the case of “CGGCGCUUAGGAUAUUAGAGAUGCAACAUGAGGAUCACCCAUGUGAUGAGGGUUGGCAGCUAAGAAGGAAGCAUCC”, the “apparent Kd” value [1] is reported as 86 nM and the “apparent Kd” value [2] is reported as 61.5 nM.

For “CGGCUCAUAAUGGAUACCAGUCCAGCAUAGAAACCUUGACACAUGAGGAUCACCCAUGUUGACCCUUGGCAGCCAUUGAUCAUAC”, the “apparent Kd” value (designed as: OFF switch for theophylline, no ligand) was 22.4 nM and the “apparent Kd” value (ligand present: theophylline, designed as: OFF switch for theophylline) was 133 nM.

“CGGUGACAUGAGGAUCACCCAUGUAAGGAUAUACCGGUUGAAGAUAAUAGCGACGGCGGAAGAAGGUACCUACA” was tested, and the “apparent Kd” value [1] was 32 nM and the “apparent Kd” value [2] was 25.9 nM.

With “CGUAAACAUGAGGAUCACCCAUGUGAUGAUACCAGCACGAUUAACUGCCCUUGGCAGCAUGUAUUGUACGACUUAUUGCCCAUCG” the “apparent Kd” value [7] was 14.8 nM and the “apparent Kd” value [8] was 16.8 nM.

“CGUCUGUGAGGAUAUGGUCGAGGUUGGUGAAUUACUUACAUCCAGAAGGCACAUGAGGAUCACCCAUGUACAUC” was tested, and the “apparent Kd” value [1] was 10.5 nM and the “apparent Kd” value [2] was 13.8 nM.

“CUAUGGGAUAAGGAUAUAAUAAUUGAGAAGGAGUUAGAAGGUAUAACAUGAGGAUCACCCAUGUGAGGGCCCUA” was tested, and the “apparent Kd” value [1] was 9.22 nM and the “apparent Kd” value [2] was 9.07 nM.

With “CUCGUACAUGAGGAUCACCCAUGUCAGGAUAUUACUGUCGAGUCCAAAACUAGAAAGGUAAGAAGGGACACAUU” the “apparent Kd” value [1] was 13.3 nM and the “apparent Kd” value [2] was 17.8 nM.

“CUCUACAUGAGGAUCACCCAUGUAUUAAUACAACUGGGUGCUAGAAGGUGCACUUAAGAAUAGGGCAAGGAUAUAGACCGUUCA” was tested, and the “apparent Kd” value [1] was 158 nM and the “apparent Kd” value [2] was 77.4 nM.
